Experimental findings from PubChem BioAssay AID588730 (Vanderbilt Specialized Chemistry Center, 2011) are described below.

The term Emax denotes the greatest response seen or fitted, relative to the assay's reference.

The assay concerns the target Metabotropic glutamate receptor 6 (Homo sapiens) (UniProt O15303). The assay can be described thus: Fold shift in glutamate response at human mGluR6, Tl+ flux in HEK/GIRK cells, selectivity profiling for mGluR5 PAMs (AID 588730). Particulars: HEK/GIRK hmGluR6, thallium flux, glutamate CRC fold shift, at 10 µM; for Emax: measured here: glutamate max response with compound. In a few lines:
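assay system = HEK/GIRK cells expressing human mGlu6 receptor | probe or stimulus = 11-point glutamate curve in Tl+ buffer | compound dosing = one dose, 10 µM final | detection = thallium flux fluorescence with FluoZin2 dye loading | measure = control EC50 over compound-treated EC50 | benchmarks = vehicle in place of test compound for reference glutamate curve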

Calls of active or inactive are those of the source.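 How the source made its calls: active means fold shift at most 0.5 or above 2, or agonist peak response under 75 or over 125 percent; inactive means the rest.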

Chain of Metabotropic glutamate receptor 6 (Homo sapiens) (O15303 whole entry, looked up): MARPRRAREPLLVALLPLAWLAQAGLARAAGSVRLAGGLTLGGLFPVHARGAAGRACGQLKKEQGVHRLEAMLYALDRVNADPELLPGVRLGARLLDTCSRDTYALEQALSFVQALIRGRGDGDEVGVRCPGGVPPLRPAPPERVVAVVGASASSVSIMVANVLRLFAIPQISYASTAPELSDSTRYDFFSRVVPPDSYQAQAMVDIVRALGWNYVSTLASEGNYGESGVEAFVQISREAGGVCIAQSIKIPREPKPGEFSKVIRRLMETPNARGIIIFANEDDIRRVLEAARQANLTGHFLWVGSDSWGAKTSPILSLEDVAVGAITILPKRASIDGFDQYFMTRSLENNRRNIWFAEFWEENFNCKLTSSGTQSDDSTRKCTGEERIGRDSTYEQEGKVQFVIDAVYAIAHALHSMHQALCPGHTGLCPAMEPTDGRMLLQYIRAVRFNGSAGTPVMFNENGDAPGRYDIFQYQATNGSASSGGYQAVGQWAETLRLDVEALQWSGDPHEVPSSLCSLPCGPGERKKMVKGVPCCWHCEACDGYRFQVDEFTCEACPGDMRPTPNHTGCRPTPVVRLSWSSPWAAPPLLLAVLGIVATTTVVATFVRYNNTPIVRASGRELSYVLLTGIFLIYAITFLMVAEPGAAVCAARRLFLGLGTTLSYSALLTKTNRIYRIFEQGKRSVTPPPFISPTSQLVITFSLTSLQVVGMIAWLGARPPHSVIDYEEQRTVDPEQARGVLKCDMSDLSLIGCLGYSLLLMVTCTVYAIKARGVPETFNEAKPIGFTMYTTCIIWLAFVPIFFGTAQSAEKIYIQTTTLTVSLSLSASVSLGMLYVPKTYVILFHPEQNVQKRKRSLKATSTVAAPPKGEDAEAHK

Regarding `C[C@@H](NC(=O)c1ccc(C#Cc2cccc(F)c2)cn1)C(C)(C)O`, the fold shift is 1.04 (inactive) and the Emax amounted to 93%.
For `CC1(NC(=O)c2ccc(C#Cc3cccc(F)c3)cn2)COC1` the same measures were 0.98 (inactive) and 90%.
